Converted amounts (≈) assume the structure as drawn.
Assays:
Histone deacetylase = assay: Inhibition of HDAC in human HeLa cells assessed as deacetylation of substrate by fluorescence plate reader analysis; type: cell-based
Outline: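 Enzyme source: HeLa cell nuclear extract (partially purified HDAC). Extract incubated with an acetylated-lysine substrate in the presence of inhibitor; a developer then releases a fluorophore from the deacetylated substrate, read at ex/em 335/460 nm. IC50 is the concentration giving 50% inhibition of enzymatic activity, from triplicate runs averaged. SAHA and LAQ-xx were positive controls.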

[1] = target: T1, Histone deacetylase (Homo sapiens) (UniProt Q13547+O15379+Q9UBN7+Q92769+Q9UQL6+Q8WUI4+Q9BY41+Q96DB2+P56524+Q9UKV0+Q969S8); assay: Inhibition of HDAC (unknown origin) at 0.1 uM; type: protein assay
Outline: (§1)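 HeLa nuclear extract HDAC incubated with an acetylated-lysine substrate and inhibitor. Deacetylated substrate mixed with developer gives a fluorophore, read at ex/em 335/460 nm. Two-point screen at 0.1 and 1.0 µM, expressed as % inhibition. Triplicate determinations, averaged.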

HCT-116 = assay: Cytotoxicity against human HCT116 cells after 5 days by Alamar Blue assay; type: functional, cell-based; details: HCT-116, 120 h
Outline: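 Colon cancer HCT-116 cells were seeded in complete medium, and inhibitors were added after 24 h at 0.1–100 µM in quadruplicate. After 5 days, Alamar Blue was added and plates were incubated a further 4 h. Fluorescence was read at ex 530/em 590 nm. IC50 is the concentration giving 50% inhibition of proliferation.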

[2] = target: T1, Histone deacetylase (Homo sapiens); assay: Inhibition of HDAC (unknown origin) at 1 uM; type: protein assay; outline: as §1
[3] = Aqueous solubility of the compound at pH 7.4; type: physicochemical

| IC50 (Histone deacetylase) | inhibition [1] | inhibition [2] | solubility [3] | Structure (SMILES) | IC50 (HCT-116) |
| --- | --- | --- | --- | --- | --- |
|  | 52% | 80% |  | O=C(NO)c1cc2ccc(CN(CCO)Cc3ccccc3)cc2s1 | 830 nM |
| 1080 nM |  |  |  | O=C(NO)c1cc2ccsc2s1 |  |
|  | 49% | 78% | 4 µg/mL (≈ 12.2 µM) | O=C(Cc1ccncc1)Nc1ccc2sc(C(=O)NO)cc2c1 | 8600 nM |
|  | 32% | 73% | 4 µg/mL (≈ 12.8 µM) | O=C(NO)c1cc2ccc(NCCc3ccccc3)cc2s1 |  |
|  | 60% | 88% |  | O=C(Cc1ccccc1)NCc1ccc2cc(C(=O)NO)sc2c1 | 1200 nM |
|  | 28% | 69% | 4 µg/mL (≈ 11.8 µM) | O=C(CCc1ccccc1)Nc1ccc2sc(C(=O)NO)cc2c1 |  |
|  | < 20% | 24% |  | O=C(NO)c1cc2ccc(CSc3ccc(F)cc3)cc2s1 |  |
|  | 27% | 67% | 4 µg/mL (≈ 11.3 µM) | CN(C(=O)CCc1ccccc1)c1ccc2sc(C(=O)NO)cc2c1 |  |
|  | 93% | 87% |  | O=C(NCc1ccc2cc(C(=O)NO)sc2c1)c1ccccc1 | 250 nM |

The next lines start with the compound.

| Structure (SMILES) | IC50 (Histone deacetylase) | inhibition [1] | inhibition [2] | solubility [3] | IC50 (HCT-116) |
| --- | --- | --- | --- | --- | --- |
| O=C(NO)c1csc2ccccc12 | 76130 nM |  |  |  |  |
| O=C(Cc1ccncc1)Nc1ccc2cc(C(=O)NO)sc2c1 |  | 66% | 84% | 4 µg/mL (≈ 12.2 µM) | 1800 nM |
| COc1cccc(CC(=O)Nc2ccc3cc(C(=O)NO)sc3c2)c1 |  | 65% | 83% |  | 600 nM |
| O=C(NO)c1cc2ccc(NCc3ccccc3)cc2s1 |  | 58% | 79% | 4 µg/mL (≈ 13.4 µM) | 1300 nM |
| O=C(NO)c1cc2cc(NCc3ccccc3)ccc2s1 |  | 28% | 68% | 4 µg/mL (≈ 13.4 µM) |  |
| COc1ccccc1CC(=O)Nc1ccc2cc(C(=O)NO)sc2c1 |  | 54% | 81% |  | 550 nM |
| O=C(NO)c1cc2cccc(C(F)(F)F)c2s1 | 9190 nM |  |  |  |  |
| O=C(NO)c1cc2ccc(CN(CCO)c3ccccc3)cc2s1 |  | 53% | 76% |  | 1700 nM |
| Cc1cc2sc(C(=O)NO)cc2cc1O | 989 nM |  |  |  |  |
| COc1cc2cc(C(=O)NO)sc2cc1C | 1350 nM |  |  |  |  |
| N[C@H](C(=O)Nc1ccc2cc(C(=O)NO)sc2c1)c1ccccc1 |  | 69% | 85% |  | 770 nM |
| O=C(NO)c1cc2cc(NCCc3ccccc3)ccc2s1 |  | 28% | 61% | 4 µg/mL (≈ 12.8 µM) |  |
| O=C(Cc1ncc[nH]1)Nc1ccc2cc(C(=O)NO)sc2c1 |  | 24% | 78% |  |  |
| O=C(NO)c1cc2ccccc2s1 | 2170 nM |  |  |  |  |
| O=C(CCc1ccccc1)Nc1ccc2cc(C(=O)NO)sc2c1 |  | 42% | 76% | 4 µg/mL (≈ 11.8 µM) | 2600 nM |
| O=C(Cc1ccccc1)Nc1ccc2sc(C(=O)NO)cc2c1 |  | 48% | 82% | 4 µg/mL (≈ 12.3 µM) | 1300 nM |
| O=C(NO)c1cc2c(Cl)cccc2s1 | 11630 nM |  |  |  |  |
| Cc1ccc2cc(C(=O)NO)sc2c1 | 1760 nM |  |  |  |  |
| O=C(Cc1cccnc1)Nc1ccc2sc(C(=O)NO)cc2c1 |  | 49% |  | 4 µg/mL (≈ 12.2 µM) | 17000 nM |
